Test results: ChEMBL document CHEMBL4017453, “Design, synthesis and optimization of bis-amide derivatives as CSF1R inhibitors” (Bioorg Med Chem Lett, 2017)
≈ marks a conversion by molar mass, not a printed value. Values belong to the compound of their own block, whether it stands above or below them. Calls of active or inactive are those of the source. The rule behind the calls is not given here.

Assays:
[1] = Growth inhibition of mouse BMMC at 1 uM after 72 hrs by CellTiter-Glo luminescent assay relative to control; format: functional; details: read-out: GI
Method in brief: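 Cell viability in primary mouse bone marrow-derived macrophages, which depend on CSF1 for survival; inhibition measured at 1 single concentration.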

[2] = tested on: RAW264.7; assay: Growth inhibition of mouse RAW264.7 cells at 1 uM after 72 hrs by CellTiter-Glo luminescent assay relative to control; format: functional; details: for inhibition of growth at 1 µM: RAW264.7, 72 h, read-out: GI
[3] = biological target: Macrophage colony-stimulating factor 1 receptor (Homo sapiens, UniProt P07333); assay: Inhibition of human CSF1R using poly[Glu:Tyr] (4:1) as substrate incubated for 2 hrs in presence of [33gammaP]ATP by P81 ion exchange chromatographic method
Sequence of Macrophage colony-stimulating factor 1 receptor (P07333 whole entry): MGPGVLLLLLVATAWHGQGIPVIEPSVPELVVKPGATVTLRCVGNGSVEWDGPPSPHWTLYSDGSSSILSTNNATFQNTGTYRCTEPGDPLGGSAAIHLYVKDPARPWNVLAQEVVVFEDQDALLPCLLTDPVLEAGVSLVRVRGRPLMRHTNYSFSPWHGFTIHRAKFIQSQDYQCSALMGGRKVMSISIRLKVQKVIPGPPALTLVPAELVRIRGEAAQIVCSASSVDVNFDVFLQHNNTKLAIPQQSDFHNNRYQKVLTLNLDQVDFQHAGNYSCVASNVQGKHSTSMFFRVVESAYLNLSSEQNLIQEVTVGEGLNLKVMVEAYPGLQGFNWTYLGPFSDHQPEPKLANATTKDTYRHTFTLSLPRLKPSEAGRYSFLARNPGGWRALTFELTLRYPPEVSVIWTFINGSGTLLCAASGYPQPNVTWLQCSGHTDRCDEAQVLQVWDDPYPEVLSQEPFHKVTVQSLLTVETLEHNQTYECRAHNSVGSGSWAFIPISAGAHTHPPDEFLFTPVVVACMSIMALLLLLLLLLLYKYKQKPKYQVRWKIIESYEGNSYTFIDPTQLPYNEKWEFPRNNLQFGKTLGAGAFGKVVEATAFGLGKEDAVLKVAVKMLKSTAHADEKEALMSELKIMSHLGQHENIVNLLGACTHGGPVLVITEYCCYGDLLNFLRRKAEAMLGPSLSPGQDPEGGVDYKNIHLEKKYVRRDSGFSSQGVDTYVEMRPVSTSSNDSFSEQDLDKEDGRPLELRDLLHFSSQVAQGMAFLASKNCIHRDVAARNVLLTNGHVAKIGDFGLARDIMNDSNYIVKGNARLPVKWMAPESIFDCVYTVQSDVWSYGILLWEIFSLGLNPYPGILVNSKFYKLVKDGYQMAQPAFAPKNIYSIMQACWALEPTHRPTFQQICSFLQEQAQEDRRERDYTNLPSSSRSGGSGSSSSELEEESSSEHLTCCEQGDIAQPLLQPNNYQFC

[4] = organism: Homo sapiens; assay: Selectivity ratio of IC50 for human c-Kit to IC50 for human CSF1R
Method in brief: (§1)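 Radiometric kinase assay: enzyme incubated with [γ-33P]-ATP and peptide substrate; IC50 curves fitted per compound. Selectivity expressed as c-Kit IC50 over CSF1R IC50.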

[5] = biological target: Mast/stem cell growth factor receptor Kit (Homo sapiens, UniProt P10721); assay: Inhibition of human c-Kit using poly[Glu:Tyr] (4:1) as substrate measured after 2 hrs in presence of [33gammaP]ATP by […] ion exchange chromatographic method; method in brief: as §1
Sequence of Mast/stem cell growth factor receptor Kit (P10721 whole entry): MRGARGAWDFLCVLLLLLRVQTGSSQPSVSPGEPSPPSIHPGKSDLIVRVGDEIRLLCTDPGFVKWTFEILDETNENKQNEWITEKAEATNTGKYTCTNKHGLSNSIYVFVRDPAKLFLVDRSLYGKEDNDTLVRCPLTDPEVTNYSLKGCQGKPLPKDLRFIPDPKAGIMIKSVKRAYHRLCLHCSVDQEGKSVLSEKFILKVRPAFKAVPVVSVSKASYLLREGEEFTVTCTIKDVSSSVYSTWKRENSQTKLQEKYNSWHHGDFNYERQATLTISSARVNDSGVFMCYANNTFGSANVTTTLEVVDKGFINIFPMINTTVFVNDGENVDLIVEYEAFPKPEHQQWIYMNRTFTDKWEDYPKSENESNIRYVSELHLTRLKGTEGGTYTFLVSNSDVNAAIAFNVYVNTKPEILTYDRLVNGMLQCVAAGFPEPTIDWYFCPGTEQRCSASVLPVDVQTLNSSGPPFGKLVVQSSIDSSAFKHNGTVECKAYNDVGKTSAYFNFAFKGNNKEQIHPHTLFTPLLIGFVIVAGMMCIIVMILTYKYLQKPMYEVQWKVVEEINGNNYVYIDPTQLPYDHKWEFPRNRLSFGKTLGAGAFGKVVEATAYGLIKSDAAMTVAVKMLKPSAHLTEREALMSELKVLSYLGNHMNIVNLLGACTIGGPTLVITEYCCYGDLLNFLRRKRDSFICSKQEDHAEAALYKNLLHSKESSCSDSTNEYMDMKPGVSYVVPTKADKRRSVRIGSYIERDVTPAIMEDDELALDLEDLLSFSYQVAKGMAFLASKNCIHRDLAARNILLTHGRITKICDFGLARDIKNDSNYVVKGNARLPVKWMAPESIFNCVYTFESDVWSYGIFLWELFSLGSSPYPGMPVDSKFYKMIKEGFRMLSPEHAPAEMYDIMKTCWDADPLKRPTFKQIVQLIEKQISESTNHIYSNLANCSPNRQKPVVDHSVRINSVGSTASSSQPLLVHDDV

[6] = Stability in human liver microsomes assessed as compound remaining at 1 uM after 30 mins in presence of NADPH by LC/MS/MS analysis; format: ADME, microsome; details: read-out: Stability
Method in brief: (§2)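 Metabolic stability in human or mouse liver microsomes supplemented with NADPH; reported as percent of parent remaining relative to time-zero control.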

[7] = Stability in mouse liver microsomes assessed as compound remaining at 1 uM after 30 mins in presence of NADPH by LC/MS/MS analysis; format: ADME, microsome; details: read-out: Stability; method in brief: as §2
[8] = tested on: Liver; assay: Drug level in mouse liver microsomes treated with N-(4-methyl-3-(3-(1-methyl-1H-pyrazol-4-yl)benzamido)phenyl)-4-((4-methylpiperazin-1-yl)methyl)-3-(trifluoromethyl)benzamide at 10 uM measured after 1 hr in presence of NADPH; format: ADME, microsome
[9] = Apparent permeability from apical to basolateral side in human Caco2 cells at 10 uM incubated for 60 mins by LC-MS/MS analysis; format: ADME, cell-based, Caco-2; details: for Papp A→B at 1 h, 10 µM: Caco-2
Method in brief: (§3)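 Caco2 monolayer permeability measured in apical-to-basolateral and basolateral-to-apical directions; mean Papp with SD reported, efflux ratio calculated from the two directions.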

[10] = Apparent permeability from basolateral to apical side in human Caco2 cells at 10 uM incubated for 60 mins by LC-MS/MS analysis; format: ADME, cell-based, Caco-2; details: for Papp B→A at 1 h, 10 µM: Caco-2; method in brief: as §3
[11] = Terminal half life in CD-1 mouse at 2 mg/kg, iv; format: ADME, organism-based; details: in vivo, read-out: beta t1/2 (converted)
Method in brief: (§4)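 Mice given a single IV dose (2 mg/kg) or oral dose (10 mg/kg); plasma levels followed over time. AUClast taken from time 0 to last quantifiable concentration; Cmax and Tmax read from observed profile; CL is systemic clearance and Vss volume at steady state, both from IV; oral bioavailability derived from PO versus IV exposure.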

[12] = Cmax in CD-1 mouse plasma at 2 mg/kg, iv; format: ADME, organism-based; design: dose 2 mg/kg, route intravenous; method in brief: as §4
[13] = Clearance in iv dosed mouse; format: ADME, organism-based; details: in vivo; method in brief: as §4
[14] = Systemic clearance in CD-1 mouse at 2 mg/kg, iv; format: ADME, organism-based; details: in vivo; method in brief: as §4
[15] = tested on: Liver; assay: Drug metabolism in mouse liver microsomes assessed as demethylation by measuring N-(4-methyl-3-(3-(1-methyl-1H-pyrazol-4-yl)benzamido)phenyl)-4-(piperazin-1-ylmethyl)-3-(trifluoromethyl)benzamide level at 10 uM measured after 1 hr in presence of NADPH; format: ADME, microsome
[16] = Cmax in CD-1 mouse plasma at 10 mg/kg, po; format: ADME, organism-based; design: dose 10 mg/kg, route oral; method in brief: as §4
[17] = AUC (0 to last) in CD-1 mouse at 10 mg/kg, po; format: ADME, organism-based; design: dose 10 mg/kg, route oral, time 0 - last; details: in vivo; method in brief: as §4
[18] = Kinetic solubility of the compound in PBS buffer at pH 7.4 at […] after 1 hr by nephelometry; format: physicochemical; details: read-out: Kinetic_solubility
Method in brief: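 Kinetic solubility determined in isotonic phosphate buffer.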

[19] = AUC (0 to last) in CD-1 mouse at 2 mg/kg, iv; format: ADME, organism-based; design: dose 2 mg/kg, time 0 - last, route intravenous; details: in vivo; method in brief: as §4
[20] = Stability in mouse plasma assessed as compound remaining at 1 uM after 4 hrs by LC/MS/MS analysis; format: ADME, cell-free; details: read-out: Stability
Method in brief: (§5)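 Test article incubated 4 h in human or mouse plasma to probe amidase hydrolysis; percent parent remaining versus time-zero control.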

[21] = Tmax in CD-1 mouse at 10 mg/kg, po; format: ADME, organism-based; details: in vivo; method in brief: as §4
[22] = Stability in human plasma assessed as compound remaining at 1 uM after 4 hrs by LC/MS/MS analysis; format: ADME, cell-free; details: read-out: Stability; method in brief: as §5
[23] = Volume of distribution at steady state in CD-1 mouse at 2 mg/kg, iv; format: ADME, organism-based; details: in vivo, read-out: Vdss; method in brief: as §4
[24] = Terminal half life in CD-1 mouse at 10 mg/kg, po; format: ADME, organism-based; details: in vivo, read-out: beta t1/2 (converted); method in brief: as §4
[25] = Oral bioavailability in CD-1 mouse at 10 mg/kg; format: ADME, organism-based; details: in vivo; method in brief: as §4

SMILES: Cc1ccc(C(=O)Nc2ccc(CN3CCN(C)CC3)c(C(F)(F)F)c2)cc1NCc1cccc(-c2cccs2)c1
IC50 [5]: > 10000 nM

SMILES: Cc1ccc(NC(=O)c2cccc(C(F)(F)F)c2)cc1NC(=O)c1cccc(-c2cnn(C)c2)c1
remaining at 0.5 h, 1 µM [6]: 68%
remaining at 0.5 h, 1 µM [7]: 74%
growth inhibition (GI) [2]: inactive
IC50 [5]: 130 nM

SMILES: Cc1ccc(CNc2ccc(CN3CCN(C)CC3)c(C(F)(F)F)c2)cc1NC(=O)c1cccc(-c2cccs2)c1
IC50 [5]: 270 nM

SMILES: Cc1ccc(C(=O)Nc2ccc(CN3CCN(C)CC3)c(C(F)(F)F)c2)cc1N(C)C(=O)c1cccc(-c2cccs2)c1
IC50 [5]: > 10000 nM

SMILES: Cc1ccc(C(=O)Nc2ccc(CN3CCN(C)CC3)cc2)cc1NC(=O)c1cccc(-c2cccs2)c1
inhibition of growth at 1 µM [1]: 11%
inhibition of growth at 1 µM [2]: 8%
IC50 [3]: > 10000 nM
IC50 [5]: > 10000 nM

SMILES: Cc1ncc(NC(=O)c2cccc(C(F)(F)F)c2)cc1NC(=O)c1cncc(-c2cnn(C)c2)c1
remaining at 0.5 h, 1 µM [6]: 60%
inhibition of growth at 1 µM [1]: 87%
remaining at 0.5 h, 1 µM [7]: 57%
growth inhibition (GI) [2]: inactive
Papp ([9]; caco-2, 1 h, 10 µM): 0.5 ×10⁻⁶ cm/s
Papp ([10]; caco-2, 1 h, 10 µM): 36.3 ×10⁻⁶ cm/s
IC50 [5]: 180 nM

SMILES: Cc1ccc(NC(=O)c2cccc(C(F)(F)F)c2)cc1NC(=O)c1cnc(N)nc1
remaining at 0.5 h, 1 µM [6]: 91%
inhibition of growth at 1 µM [1]: 86%
remaining at 0.5 h, 1 µM [7]: 65%
growth inhibition (GI) [2]: inactive
Papp A→B at 1 h, 10 µM [9]: 0.1 ×10⁻⁶ cm/s
Papp B→A at 1 h, 10 µM [10]: 5.3 ×10⁻⁶ cm/s
IC50 [5]: 820 nM

SMILES: Cc1ccc(C(=O)Nc2ccc(CN3CCN(C)CC3)c(Cl)c2)cc1NC(=O)c1cccc(-c2cccs2)c1
inhibition of growth at 1 µM [1]: 20%
inhibition of growth at 1 µM [2]: 4%
IC50 [5]: 2700 nM

SMILES: Cc1ccc(C(=O)N(C)c2ccc(CN3CCN(C)CC3)c(C(F)(F)F)c2)cc1NC(=O)c1cccc(-c2cccs2)c1
IC50 [5]: 5900 nM

SMILES: Cc1ccc(NC(=O)c2cccc(C(F)(F)F)c2)cc1NC(=O)c1cncc(-c2cnn(C)c2)c1
half-life [11]: 52.2 min
Cmax [12]: 3550 nM
remaining at 0.5 h, 1 µM [6]: 37%
inhibition of growth at 1 µM [1]: 96%
clearance [14]: 31 mL/min/kg
remaining at 0.5 h, 1 µM [7]: 63%
growth inhibition (GI) [2]: inactive
Cmax [16]: 4600 nM
AUC(0-t) [17]: 6.94 µM·h
AUC(0-t) [19]: 2.24 µM·h
Papp A→B at 1 h, 10 µM [9]: 12.5 ×10⁻⁶ cm/s
Tmax [21]: 30 min
Vd [23]: 1.1 L/kg
half-life [24]: 108 min
Papp B→A at 1 h, 10 µM [10]: 32.5 ×10⁻⁶ cm/s
IC50 [5]: 60 nM
bioavailability [25]: 64%

Second part, led by results:

IC50 [3]: < 0.5 nM
IC50 [5]: 20 nM
SMILES: Cc1ccc(NC(=O)c2ccc(CN3CCN(C)CC3)c(C(F)(F)F)c2)cc1NC(=O)c1cccc(-c2cn[nH]c2)c1
inhibition of growth at 1 µM [1]: 80%
growth inhibition (GI) [2]: inactive
Ratio IC50 [4]: > 40

IC50 [5]: 210 nM
SMILES: Cc1ccc(C(=O)Nc2ccc(CN3CCN(C)CC3)c(C(F)(F)F)c2)cc1NC(=O)c1cccc(-c2cccnc2)c1
inhibition of growth at 1 µM [1]: 61%
inhibition of growth at 1 µM [2]: 6%

IC50 [5]: 310 nM
SMILES: Cc1ccc(C(=O)Nc2ccc(CN3CCN(C)CC3)c(C(F)(F)F)c2)cc1NC(=O)c1cccc(-c2cncnc2)c1
inhibition of growth at 1 µM [1]: 64%
inhibition of growth at 1 µM [2]: 9%

IC50 [5]: 1680 nM
SMILES: Cc1ccc(NC(=O)c2ccc(CN3CCN(C)CC3)c(C(F)(F)F)c2)cc1NC(=O)c1cccc(-c2cccs2)c1

IC50 [5]: 440 nM
SMILES: Cc1ccc(C(=O)Nc2ccc(CN3CCN(C)CC3)c(C(F)(F)F)c2)cc1NC(=O)c1cccc(-c2cccs2)c1
inhibition of growth at 1 µM [1]: 22%
inhibition of growth at 1 µM [2]: 7%

remaining at 0.5 h, 1 µM [6]: 85%
remaining at 0.5 h, 1 µM [7]: 72%
IC50 [5]: 3000 nM
Drug metabolism [8]: Metabolite_Detected
SMILES: Cc1ccc(NC(=O)c2ccc(CN3CCNCC3)c(C(F)(F)F)c2)cc1NC(=O)c1cccc(-c2cnn(C)c2)c1
inhibition of growth at 1 µM [1]: 44%

IC50 [5]: 7500 nM
SMILES: Cc1ccc(NC(=O)c2ccc(CN3CCN(C)CC3)c(C(F)(F)F)c2)cc1NC(=O)c1cccc(-c2nn[nH]n2)c1
inhibition of growth at 1 µM [1]: 2.4%
growth inhibition (GI) [2]: inactive

IC50 [5]: 900 nM
SMILES: Cc1ccc(NC(=O)c2ccc(CN3CCN(C)CC3)c(C(F)(F)F)c2)cc1NC(=O)c1cccc(-c2cccnc2)c1
inhibition of growth at 1 µM [1]: 84%
growth inhibition (GI) [2]: inactive

IC50 [5]: 15000 nM
SMILES: Cc1ccc(NC(=O)c2ccc(CN3CCN(C)CC3)c(C(F)(F)F)c2)cc1NC(=O)c1cccc(-c2ccccn2)c1
inhibition of growth at 1 µM [1]: 31%
growth inhibition (GI) [2]: inactive

half-life [11]: 13.8 min
Cmax [12]: 850 nM
clearance [13]: 210 mL/min/kg
remaining at 0.5 h, 1 µM [6]: 46 to 47%
clearance [14]: 210 mL/min/kg
remaining at 0.5 h, 1 µM [7]: 7%
Drug metabolism [15]: Metabolite_Detected
Cmax [16]: 160 nM
AUC(0-t) [17]: 0.16 µM·h
solubility kinetic at 1 h [18]: 4.7 µM (≈ 2.78 µg/mL)
AUC(0-t) [19]: 0.27 µM·h
remaining at 4 h, 1 µM [20]: 67%
Tmax [21]: 15 min
remaining at 4 h, 1 µM [22]: 95%
Vd [23]: 4.23 L/kg
half-life [24]: 79.2 min
IC50 [5]: 740 nM
bioavailability [25]: 11%
SMILES: Cc1ccc(NC(=O)c2ccc(CN3CCN(C)CC3)c(C(F)(F)F)c2)cc1NC(=O)c1cccc(-c2cnn(C)c2)c1
inhibition of growth at 1 µM [1]: 81%
growth inhibition (GI) [2]: inactive

IC50 [5]: 5970 nM
SMILES: Cc1ccc(NC(=O)c2ccc(CN3CCN(C)CC3)c(C(F)(F)F)c2)cc1NC(=O)c1cccc(-c2cncnc2)c1
inhibition of growth at 1 µM [1]: 76%
growth inhibition (GI) [2]: inactive

IC50 [5]: 190 nM
SMILES: CN1CCN(Cc2ccc(NC(=O)c3ccc(Cl)c(NC(=O)c4cccc(-c5cccs5)c4)c3)cc2C(F)(F)F)CC1
inhibition of growth at 1 µM [1]: -7%
inhibition of growth at 1 µM [2]: 8%

IC50 [5]: 390 nM
SMILES: Cc1ccc(NC(=O)c2ccc(CN3CCN(C)CC3)c(C(F)(F)F)c2)cc1NC(=O)c1cccc(-c2ccncc2)c1
inhibition of growth at 1 µM [1]: 72%
growth inhibition (GI) [2]: inactive
